{
  "source": "PubChem BioAssay AID1448",
  "about": "(The Scripps Research Institute Molecular Screening Center, 2008)",
  "note": "The whole screen tested about 220,000 compounds, of which about 630 (0.29%) were called active. The entries come from a sample that favours actives as a whole. Unmarked numbers belong to inactive results.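 Rule for the calls: active = activation above its plate's cutoff, the mean activation of the plate's test wells plus 3 SD (cut at about 12% in these data); inactive = the rest.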",
  "data": [
    {"target": "Mucolipin-3 (Homo sapiens) (UniProt Q8TDD5)", "sequence (Q8TDD5 whole entry, looked up)": "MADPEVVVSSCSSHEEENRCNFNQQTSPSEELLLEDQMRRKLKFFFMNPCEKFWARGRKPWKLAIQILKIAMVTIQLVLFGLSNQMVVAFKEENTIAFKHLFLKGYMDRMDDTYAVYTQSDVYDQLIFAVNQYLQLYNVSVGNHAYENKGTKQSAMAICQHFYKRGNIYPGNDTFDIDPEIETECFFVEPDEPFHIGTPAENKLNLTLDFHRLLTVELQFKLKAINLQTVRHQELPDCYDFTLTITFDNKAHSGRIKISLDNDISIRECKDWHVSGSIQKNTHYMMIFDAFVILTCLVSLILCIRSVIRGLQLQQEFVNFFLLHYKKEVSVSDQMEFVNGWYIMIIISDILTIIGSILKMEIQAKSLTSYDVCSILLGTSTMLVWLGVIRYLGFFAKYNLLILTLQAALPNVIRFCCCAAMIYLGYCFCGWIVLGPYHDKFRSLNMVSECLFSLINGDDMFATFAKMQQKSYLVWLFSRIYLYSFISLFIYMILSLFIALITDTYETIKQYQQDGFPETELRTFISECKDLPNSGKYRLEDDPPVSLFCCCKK", "experiment": "human TRPML3 channel agonists, primary screen, cell-based, HEK293 TRPML3-YFP, Fluo-8 calcium fluorescence, 3 µM (AID 1448);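 note: 0% = DMSO only wells and 100% = carbachol wells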", "conditions": "at 3 µM, hits give high values, 100% = the carbachol control signal", "how_it_was_run": "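Material: TRPML3-YFP stable HEK293 cells | Dosing: One concentration, 3 µM nominal, 0.3% DMSO | Timing: 125 s total fluorescence read per well | Technique: Fluo-8 calcium dye fluorescence, ex 470-495, em 515-575 nm | Measure: Percent activation from peak-to-basal fluorescence ratio, scaled between DMSO and carbachol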", "values": [
      {"smiles": "Cc1ccc(N2C(=O)C3CC3C2=O)cc1", "note": "(stereo not given)", "activation": "0.72%"},
      {"smiles": "Cn1ccc(NC(=O)Nc2ccc(Cl)cc2)n1", "activation": "1.03%"},
      {"smiles": "CN1CCN(/N=C/c2ccc(-c3ccc([N+](=O)[O-])cc3)o2)CC1", "activation": "4.1%"},
      {"smiles": "COCCNC(=O)C(OC(=O)c1cccs1)c1ccc(F)cc1", "note": "(stereo not given)", "activation": "0.35%"},
      {"smiles": "CCOC(=O)c1c(-c2ccccc2)csc1NC(=S)NC(=O)c1ccccc1", "activation": "-0.33%"},
      {"smiles": "O=C(Nc1nc2ccc([N+](=O)[O-])cc2s1)c1ccncc1", "activation": "1.14%"},
      {"smiles": "c1ccc2c(C[n+]3csc4ccccc43)cccc2c1", "activation": "34.1% (active)"},
      {"smiles": "O=C(NC(Nc1nc2ccc([N+](=O)[O-])cc2s1)(C(F)(F)F)C(F)(F)F)c1ccccc1", "activation": "13% (active)"},
      {"smiles": "COc1ccc(-c2noc(CN(C)S(=O)(=O)c3ccc(C)cc3)n2)cc1", "activation": "138% (active)"},
      {"smiles": "O=C(c1cccc(F)c1)N1CCN(c2ccc([N+](=O)[O-])c3cccnc23)CC1", "activation": "0.25%"},
      {"smiles": "COc1ccc(C2(CNC(=O)C(c3ccccc3)c3ccccc3)CCOCC2)cc1OC", "activation": "0%"},
      {"smiles": "CCC(C)(C)NC(=O)C(c1ccc(O)cc1)N(C(=O)Cn1nnc2ccccc21)c1ccc(NC(C)=O)cc1", "note": "(stereo not given)", "activation": "0.14%"},
      {"smiles": "COc1ccc(CNC(=O)CN(Cc2ccc(Cl)cc2)S(C)(=O)=O)cc1", "activation": "0.83%"},
      {"smiles": "COc1ccc(N(Cc2ccccc2)S(=O)(=O)c2cccc(C(=O)O)c2)cc1", "activation": "0.34%"},
      {"smiles": "Cc1ccc2c(c1)-c1c(ssc1=S)C(C)(C)N2C(=O)CN1C(=O)c2ccccc2C1=O", "activation": "-0.04%"},
      {"smiles": "COc1ccc(OC)c(NC(=S)N2CCc3ccccc3C2)c1", "activation": "-0.32%"},
      {"smiles": "COc1ccc(N=C(C)c2sc3ccccc3c2O)cc1", "activation": "2.16%"},
      {"smiles": "CCOCC(=O)Nc1ncc(S(=O)(=O)c2ccc([N+](=O)[O-])cc2)s1", "activation": "2.38%"},
      {"smiles": "CCOc1ccc(NC(=O)NNC(=O)c2ccc(Cl)cc2Cl)cc1", "activation": "0.56%"},
      {"smiles": "COc1cc(-c2cc(C(=O)OCC(=O)Nc3ccc4c(c3)OCO4)c3ccccc3n2)cc(OC)c1OC", "activation": "-0.31%"},
      {"smiles": "CCOc1cc(/C=C(\\C#N)c2nc(-c3cccs3)c(NC(C)=O)s2)ccc1O", "activation": "9.68%"},
      {"smiles": "COc1cccc(CC(=O)N2CCCC(CCC(=O)N3CCN(c4ccccn4)CC3)C2)c1", "note": "(stereo not given)", "activation": "2.9%"},
      {"smiles": "O=C(O)C(c1ccccc1)C1(O)CCCCC1", "note": "(stereo not given)", "activation": "1.12%"},
      {"smiles": "S=c1nc(C23CC4CC(CC(C4)C2)C3)nc2sccn12", "activation": "0.26%"},
      {"smiles": "COc1ccc(/C=N/NC(=O)C(C)N(c2ccc(OC)cc2)S(C)(=O)=O)cc1", "note": "(stereo not given)", "activation": "0.53%"},
      {"smiles": "CC(C)Cc1nc(Cl)c(C#N)c2c1CCC2", "activation": "-0.84%"},
      {"smiles": "O=S(=O)(N1CCCCC1)N1CCNCC1", "activation": "0.7%"},
      {"smiles": "O=C(NNS(=O)(=O)Cc1ccccc1)c1ccc([N+](=O)[O-])cc1", "activation": "0.34%"},
      {"smiles": "CC(=O)Oc1ccccc1C(=O)Nc1ncc([N+](=O)[O-])s1", "activation": "16.7% (active)"},
      {"smiles": "CCN1/C(=C/c2ccc3ccc(C)cc3[n+]2CC)Sc2ccccc21", "activation": "12.7% (active)"},
      {"smiles": "CN(C)CCNC(CC(=O)Nc1ccc(Cl)c(Cl)c1)C(=O)O", "note": "(stereo not given)", "activation": "-0.13%"},
      {"smiles": "CC(NC(=O)C(C)(C)C)C(c1cccs1)N1CCN(Cc2ccccc2)CC1", "note": "(stereo not given)", "activation": "-0.4%"},
      {"smiles": "CCC(C(=O)Nc1ccc(C(C)C)cc1)c1ccccc1", "note": "(stereo not given)", "activation": "15.7% (active)"},
      {"smiles": "COc1ccc(N(CCC#N)S(=O)(=O)c2ccc(Cl)cc2)cc1", "activation": "11.9% (active)"},
      {"smiles": "CCOc1cc(/C=C2/C(=N)N3OC(C)=CC3=NC2=O)ccc1OC", "activation": "0.9%"},
      {"smiles": "COCCNc1nc2nonc2nc1N1CCCC1c1nccs1", "note": "(stereo not given)", "activation": "0.19%"},
      {"smiles": "CCc1ccc2ncc(C(=O)c3ccccc3)c(N3CCOCC3)c2c1", "activation": "-0.05%"},
      {"smiles": "O=C(CN1CCN(C(=S)NC2CCCC2)CC1)Nc1ccc(Oc2ccccc2)cc1", "activation": "3.02%"},
      {"smiles": "COc1cc(/C=C(\\C#N)c2nc3c(s2)CC(C)CC3)ccc1O", "note": "(stereo not given)", "activation": "12.4% (active)"},
      {"smiles": "COc1cc(OC)cc(C(=O)N[C@H](C(=O)OCC(=O)NC(C)c2ccccc2)C(C)C)c1", "note": "(stereo not given in full)", "activation": "17.2% (active)"},
      {"smiles": "CN(CC(=O)Nc1cccc(F)c1)CC(=O)Nc1cccc([N+](=O)[O-])c1", "activation": "26.9% (active)"},
      {"smiles": "Cc1sc2nc(CC(N)=O)[nH]c(=O)c2c1-c1ccccc1", "activation": "0.25%"},
      {"smiles": "Cc1onc(-c2ccccc2)c1C(=O)NNC(=S)NC(=O)c1ccc(F)cc1", "activation": "1.79%"},
      {"smiles": "O=C(c1nnc(-c2ccc(Cl)cc2)o1)C1CCCC1", "activation": "0.06%"},
      {"smiles": "Cc1[nH]n(-c2ccccc2)c(=O)c1N=Nc1ccccc1C(=O)N1CCCCC1", "activation": "0.09%"},
      {"smiles": "NS(=O)(=O)c1ccc(NC(=S)NNC(=O)c2cccs2)cc1", "activation": "-0.19%"},
      {"smiles": "CCC(C(=O)OCC(=O)Nc1ccc(C(=O)Nc2ccc(OC)cc2)cc1)c1ccccc1", "note": "(stereo not given)", "activation": "1.2%"},
      {"smiles": "COc1ccc(S(=O)(=O)N2CCOCC2)c(C)c1C", "activation": "0.66%"},
      {"smiles": "O=C(CSc1nnc(-c2ccccc2)o1)N1CCOCC1", "activation": "0.92%"},
      {"smiles": "N#C/C(=C/c1ccc(-c2ccccc2[N+](=O)[O-])o1)C(=O)NCCN1CCCCC1", "activation": "-0.32%"},
      {"smiles": "CN(Cc1cc2cc(F)ccc2[nH]1)Cc1nc(-c2cnccn2)no1", "activation": "0.76%"},
      {"smiles": "COCCNc1cc(NCCOC)c([N+](=O)[O-])cc1[N+](=O)[O-]", "activation": "0.69%"},
      {"smiles": "COc1ccc(S(=O)(=O)N(C)CC(=O)N2CCCC2)cc1Cl", "activation": "0.85%"},
      {"smiles": "Cc1[nH]c2c(C(=O)N3CCCC(CCC(=O)NCc4ccccc4F)C3)cccc2c1C", "note": "(stereo not given)", "activation": "-0.04%"},
      {"smiles": "NC(=O)c1ccc(NC(=O)COC(=O)c2c3c(nc4ccccc24)/C(=C\\c2ccc4c(c2)OCO4)CCC3)cc1", "activation": "29.2% (active)"},
      {"smiles": "O=C(Nc1ccc(S(=O)(=O)Nc2nccs2)cc1)c1cc(-c2ccncc2)nc2ccccc12", "activation": "0.93%"},
      {"smiles": "COCc1[nH][nH]c(=O)c1C=Nc1ccc(F)cc1F", "activation": "0.21%"},
      {"smiles": "Cc1cccc(CSc2ccc(-c3cccs3)nn2)c1", "activation": "0.19%"},
      {"smiles": "CC(C)(C)OC(=O)N1CCC(NC(=O)c2[nH]cnc2C(=O)N[C@@H](Cc2ccccc2)C(=O)OCc2ccccc2)CC1", "activation": "0.25%"},
      {"smiles": "Cc1ccnc(NC(=O)c2ccc(Cl)c([N+](=O)[O-])c2)c1", "activation": "0.05%"},
      {"smiles": "O=S(=O)(c1cccc2nonc12)N1CCN(c2cccc(Cl)c2)CC1", "activation": "0.52%"},
      {"smiles": "CCc1c(C)nc2c(-c3ccccc3)c(C)nn2c1Nc1ccc(NC(C)=O)cc1", "activation": "-0.72%"},
      {"smiles": "C[C@@H](NC(=O)OC(C)(C)C)c1nnc(S(=O)(=O)Cc2ccccc2)o1", "activation": "1.12%"},
      {"smiles": "NNC(=O)c1cccc(COCC(F)(F)C(F)F)c1", "activation": "0.05%"},
      {"smiles": "CC(=O)c1ccc(-c2ccc(Cn3c(C)nc4cc(N)c(C)nc43)cc2)cc1", "activation": "0.69%"},
      {"smiles": "Cc1cccc(NC(=O)CN2C(=O)c3ccccc3C2=O)c1C", "activation": "1.15%"},
      {"smiles": "COc1ccc(C(=O)NC(=S)NNC(=O)CCc2ccccc2)cc1", "activation": "2.05%"},
      {"smiles": "O=C(Nc1ccccc1C(=O)O)c1cc(S(=O)(=O)N2CCCCC2)cs1", "activation": "-0.64%"},
      {"smiles": "CCN(C(=O)Cc1nc(N)n[nH]1)C1(C(=O)Nc2ccccc2)CCCCC1", "activation": "-0.28%"},
      {"smiles": "COc1ccc(S(=O)(=O)N2CCCCC2)cc1Br", "activation": "9.19%"},
      {"smiles": "CC1=CC(C)(C)N(C(=O)CSc2nnc(-c3ccccc3)o2)c2ccc(C)cc21", "activation": "23.2% (active)"},
      {"smiles": "CCCCN(CCCC)CC(O)Cn1c2ccccc2c(=O)c2ccccc21", "note": "(stereo not given)", "activation": "0.31%"},
      {"smiles": "C=C(C)Cn1c(C)cc(C)c(S(=O)(=O)c2ccccc2C)c1=O", "activation": "42% (active)"},
      {"smiles": "Cc1nn(CC(=O)Nc2ccc3c(c2)OCO3)c(C)c1[N+](=O)[O-]", "activation": "-0.67%"},
      {"smiles": "O=S(=O)(c1ccc(NC(=S)NN=C(C2CC2)C2CC2)cc1)N1CCOCC1", "activation": "0.74%"},
      {"smiles": "Cc1ccc(O)c(NC(=O)COc2cc(C)ccc2C)c1", "activation": "0.83%"},
      {"smiles": "CC(C)C(=O)Nc1cccc(NC(=S)NC(=O)C(c2ccccc2)c2ccccc2)c1", "activation": "1.07%"},
      {"smiles": "COC(=O)C1=C(C)N(c2ccc(Br)cc2)C(=O)/C1=C\\c1ccco1", "activation": "0.24%"},
      {"smiles": "O=C(COC(=O)CC1CC2CCC1C2)NC(=O)NC1CCCC1", "note": "(stereo not given)", "activation": "0%"},
      {"smiles": "O=C(CSc1nnc2n1CCCN2)c1ccccc1", "activation": "0.51%"},
      {"smiles": "Cc1cccc(OCC(=O)NC(=S)Nc2ccccc2N2CCOCC2)c1", "activation": "0.19%"},
      {"smiles": "CN(CCc1ccccn1)S(=O)(=O)c1ccc2c3c(cccc13)C(=O)N2", "activation": "0.24%"},
      {"smiles": "CN(C)c1ccc(/C=C2\\NC(=S)N(Cc3ccccc3)C2=O)cc1", "activation": "19.5% (active)"},
      {"smiles": "NS(=O)(=O)c1ccc(NC(=O)COC(=O)c2ccc(Cl)nc2)cc1", "activation": "0.29%"},
      {"smiles": "CCOc1ccc(S(=O)(=O)N2CCCCCC2)c2ccccc12", "activation": "101% (active)"},
      {"smiles": "Cc1ccc(C(=O)N2CCN(S(=O)(=O)N3CCOCC3)CC2)cc1", "activation": "0.24%"},
      {"smiles": "COC(=O)CCC(=O)N1CCCC(CO)(Cc2ccccc2)C1", "note": "(stereo not given)", "activation": "0.26%"},
      {"smiles": "CC1(C)CCCC2=C1CC1C(=O)N(c3ccccc3)C(=O)C1C2", "note": "(stereo not given)", "activation": "22.9% (active)"},
      {"smiles": "CC1CCCC(NC(=O)COC(=O)[C@@H]2CC(O)CN2S(=O)(=O)c2ccc3c(c2)OCCO3)C1C", "note": "(stereo not given in full)", "activation": "0.86%"},
      {"smiles": "O=C(NC(CC(=O)N1CCN(c2ccccc2)CC1)c1ccccc1)c1ccccc1Cl", "note": "(stereo not given)", "activation": "-0.24%"}
    ]}
  ]
}
